In PubChem BioAssay:
The source made the active and inactive calls.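 How the source made its calls, unless noted: active means viability loss from added drug above about 55%, and viability with drug at most 40%, in both replicates (limit read from the data, passing the limit was not always enough); inconclusive means both conditions met in only one replicate; inactive means neither replicate meets both conditions.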

How the values were obtained:
[1] = reducers of endogenous Her2 protein level, primary screen, SKBR3 breast tumor cells, AlphaScreen, ATP viability (AID 461;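 active means Her2 level under about 52% in both replicate screens, with viability over 70% of control, limit read from the data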;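 on Her2 level: lower value means less Her2 protein in the cells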;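 on viability: percent of carrier control wells set as 100% viability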); conditions: 18-24 h, measured here: SKBR3 viability, ATP luminescence, at 10 µM
[2] = target: Receptor tyrosine-protein kinase erbB-2 (Homo sapiens) (UniProt P04626); experiment: as above; conditions: 18-24 h, at 10 µM, stronger effect = lower value
Chain of Receptor tyrosine-protein kinase erbB-2 (Homo sapiens) (P04626 whole entry, looked up): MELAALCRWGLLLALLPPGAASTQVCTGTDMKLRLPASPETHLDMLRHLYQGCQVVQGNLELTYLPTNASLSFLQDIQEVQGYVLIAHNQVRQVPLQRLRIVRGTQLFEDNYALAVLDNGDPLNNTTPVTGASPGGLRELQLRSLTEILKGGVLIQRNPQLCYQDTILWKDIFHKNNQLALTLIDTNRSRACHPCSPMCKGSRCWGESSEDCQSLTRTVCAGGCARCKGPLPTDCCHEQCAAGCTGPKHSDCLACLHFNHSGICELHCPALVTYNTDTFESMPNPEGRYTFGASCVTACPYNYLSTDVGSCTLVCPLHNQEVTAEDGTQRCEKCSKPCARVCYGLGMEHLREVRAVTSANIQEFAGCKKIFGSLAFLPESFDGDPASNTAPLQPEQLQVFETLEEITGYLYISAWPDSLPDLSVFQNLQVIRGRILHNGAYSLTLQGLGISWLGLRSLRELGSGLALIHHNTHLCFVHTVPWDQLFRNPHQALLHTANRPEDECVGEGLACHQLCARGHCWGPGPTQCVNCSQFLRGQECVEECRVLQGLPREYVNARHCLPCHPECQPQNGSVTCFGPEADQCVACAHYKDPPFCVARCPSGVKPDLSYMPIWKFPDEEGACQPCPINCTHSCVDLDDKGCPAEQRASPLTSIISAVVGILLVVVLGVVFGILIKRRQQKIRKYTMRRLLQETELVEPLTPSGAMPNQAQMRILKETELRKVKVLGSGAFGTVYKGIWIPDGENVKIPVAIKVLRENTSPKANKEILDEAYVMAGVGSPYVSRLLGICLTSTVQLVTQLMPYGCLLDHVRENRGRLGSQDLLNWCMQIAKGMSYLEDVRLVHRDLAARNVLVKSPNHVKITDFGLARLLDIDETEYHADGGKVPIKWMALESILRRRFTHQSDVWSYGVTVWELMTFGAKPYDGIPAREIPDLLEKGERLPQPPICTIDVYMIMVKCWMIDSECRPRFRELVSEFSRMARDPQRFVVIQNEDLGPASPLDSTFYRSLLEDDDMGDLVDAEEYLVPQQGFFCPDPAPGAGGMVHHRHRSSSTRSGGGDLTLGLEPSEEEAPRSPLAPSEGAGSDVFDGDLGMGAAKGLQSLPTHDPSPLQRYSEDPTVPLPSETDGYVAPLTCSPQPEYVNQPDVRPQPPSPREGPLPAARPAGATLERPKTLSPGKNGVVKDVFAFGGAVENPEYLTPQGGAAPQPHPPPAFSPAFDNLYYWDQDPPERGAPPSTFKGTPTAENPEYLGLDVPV

[3] = SK-BR-3 cell growth inhibitors, pilot screen, 24 h, human (AID 572;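 active means viability at or below 10% of carrier control in both of two separate runs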;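 further: compound exposure lasted between 18 and 24 h rather than exactly 24 h; 100% = carrier-treated control wells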); conditions: SK-BR-3 viability, CellTiter-Glo luminescence, at 10 µM, stronger effect = lower value
[4] = HUVEC growth inhibition – cell-based, human, primary screen (AID 575;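 active means viability at or below 30% in both replicate assays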;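 further: 100% = median of untreated cell wells with 0.1% DMSO on each plate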); conditions: HUVEC proliferation, CellTiter-Glo luminescence, 72 h; at 10 µM; stronger effect = lower value
Procedure, shortened: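 System – primary HUVEC, no more than 12 passages · Medium – Low-serum (2% FBS) EBM, supplemented · Times – 72 h exposure, 37 °C, 5% CO2, 30 min RT equilibration · Measured by – luminescent ATP assay · Read-out – % viability relative to median vehicle-well signal on each plate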

[5] = growth inhibitors of H69AR lung tumor, primary screen, human, duplicate replicates (AID 580;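 active means viability at or under a set limit in both replicates, limit being median viability minus 3 SD, cut at about 48% in these data, passing the limit was not always enough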;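 further: 100% = mean luminescence of untreated wells and 0% = no signal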); conditions: H69AR lung tumor cells viability, ATP luminescence, 72 h; at 10 µM; stronger effect = lower value
[6] = reversal of MRP1-mediated doxorubicin resistance, pilot screen, H69AR cells, doxorubicin co-treatment (AID 601); conditions: CellTiter-Glo, 72 h, at 10 µM; for differential viability (reversal): stronger effect = higher value
[7] = 384-well plate pilot, post-Golgi transport modulator project, inhibition of yeast transport mutant growth (AID 636; in the data active means inhibition above about 31%); conditions: absorbance 615 nm, about 18 h, stronger effect = higher value
[8] = growth suppression of yeast trafficking mutant, preliminary HTS, modulators of trafficking downstream of Golgi apparatus project, 1536-format plate, OD 615 nm (AID 637; in the data active means inhibition above about 30%); conditions: yeast transport mutant growth, absorbance 615 nm, 18 h; stronger effect = higher value
[9] = H69AR cells + 2 uM doxorubicin, measured here: viability with 2 uM doxorubicin, stronger effect = lower value
[10] = H69AR cells, compound alone cytotoxicity

| Structure (SMILES) | viability [1] [%] | Her2 level [2] | viability [3] | viability [4] | viability [5] | differential viability (reversal) ([6]; H69AR cells + 2 uM doxorubicin) | viability [6, 9] [%] | viability [6, 10] [%] | inhibition [7] | inhibition [8] |
| --- | --- | --- | --- | --- | --- | --- | --- | --- | --- | --- |
| O=C(CN1C(=O)NC2(CCCCCC2)C1=O)N1CCC(Cc2ccccc2)CC1 | 87 | 94.5% (inactive) | 87% (inactive) | 77.2% (inactive) | 86.7% (inactive) | -4.21% (inactive) | 90.9 | 86.7 | -5.33% (inactive) | 2.46% (inactive) |
| CC(=O)c1c(C)nn(CC(O)COc2ccc3c(c2)CCC3)c1C (stereo not given) | 93.5 | 105% (inactive) | 93.5% (inactive) | 94.4% (inactive) | 87.4% (inactive) | 3.44% (inactive) | 83.9 | 87.4 | 1.33% (inactive) | -6.03% (inactive) |
| Cc1nc2ccc(N3C(=O)CCC3=O)cc2[nH]1 | 100 | 101% (inactive) | 100% (inactive) | 97.6% (inactive) | 103% (inactive) | 7.96% (inactive) | 95.2 | 103 | -5.07% (inactive) | -1.45% (inactive) |
| COc1ccccc1NC(=O)c1nnn(CC(=O)Nc2ccccc2)c1N | 106 | 81% (inactive) | 106% (inactive) | 70.5% (inactive) | 90.7% (inactive) | -6.95% (inactive) | 97.6 | 90.7 | -5.47% (inactive) | -1.31% (inactive) |
| Cc1ccc(/C(O)=C2\C(=O)C(=O)N(CCCN(C)C)C2c2ccccn2)cc1 (stereo not given) | 101 | 93% (inactive) | 101% (inactive) | 118% (inactive) | 104% (inactive) | -4.14% (inactive) | 108 | 104 | -1.84% (inactive) | 4.43% (inactive) |
| COc1cccc(CN2CCN(C(=O)c3ccco3)CC2)c1OC | 112 | 90% (inactive) | 112% (inactive) | 118% (inactive) | 103% (inactive) | 6.7% (inactive) | 96.5 | 103 | -5.14% (inactive) | 0.95% (inactive) |
| Cc1ccc(N2CCN(C(=O)c3ccccc3Br)CC2)c(C)c1 | 110 | 72% (inactive) | 110% (inactive) | 93% (inactive) | 89.2% (inactive) | 10.5% (inactive) | 78.6 | 89.2 | -5.6% (inactive) | 0.16% (inactive) |
| COC(=O)C1=CN(C(C)C)C=C(C(=O)OC)C1c1cc2c(cc1Br)OCO2 | 92.5 | 87.5% (inactive) | 92.5% (inactive) | 74% (inactive) | 85.4% (inactive) | 9.5% (inactive) | 75.9 | 85.4 | -1.47% (inactive) | -4.29% (inactive) |
| COc1ccccc1N1CCN(Cc2nnnn2CCc2ccccc2)CC1 | 88 | 112% (inactive) | 88% (inactive) | 91.5% (inactive) | 93.2% (inactive) | 3.56% (inactive) | 89.7 | 93.2 | 1.51% (inactive) | 25.6% (inactive) |
| O=C1C2C3C=CC(C3)C2C(=O)N1Cc1ccccc1 (stereo not given) | 93.5 | 114% (inactive) | 93.5% (inactive) | 116% (inactive) | 89.6% (inactive) | 9.27% (inactive) | 80.3 | 89.6 | -3.47% (inactive) | 2.95% (inactive) |
| CCOC(=O)COc1ccc(C2NC(C(=O)O)CS2)cc1 (stereo not given) | 94.5 | 102% (inactive) | 94.5% (inactive) | 83.4% (inactive) | 102% (inactive) | 5.91% (inactive) | 96.3 | 102 | -3.03% (inactive) | -7.5% (inactive) |
| c1ccc(N=P(c2nc3ccccc3o2)(N2CCOCC2)N2CCOCC2)cc1 | 119 | 89.5% (inactive) | 119% (inactive) | 104% (inactive) | 91.4% (inactive) | 1.96% (inactive) | 89.4 | 91.4 | -4.27% (inactive) | 7.26% (inactive) |
| COc1cccc(OC)c1C(=O)N1CCN(S(=O)(=O)c2ccc(C)cc2)CC1 | 103 | 108% (inactive) | 103% (inactive) | 87.2% (inactive) | 91.4% (inactive) | -5.23% (inactive) | 96.7 | 91.4 | -7.2% (inactive) | -3.28% (inactive) |
| Cc1ccc(NC(=O)CSc2nnc(-c3ccncc3)n2C)cc1C | 90 | 117% (inactive) | 90% (inactive) | 110% (inactive) | 92.2% (inactive) | 3.42% (inactive) | 88.8 | 92.2 | 1.08% (inactive) | 25.9% (inactive) |
| CC(=O)c1cccc(NC(=O)N2CCCC2C(=O)NCc2ccc(C)cc2)c1 (stereo not given) | 104 | 93.5% (inactive) | 104% (inactive) | 92.5% (inactive) | 95.6% (inactive) | 8.41% (inactive) | 87.1 | 95.6 | -8.92% (inactive) | 8.33% (inactive) |
| Cc1noc(COc2ccccc2OCC(O)CNC(C)(C)C)n1 (stereo not given) | 101 | 89% (inactive) | 101% (inactive) | 103% (inactive) | 97% (inactive) | 7.13% (inactive) | 89.9 | 97 | -5.21% (inactive) | -9.37% (inactive) |
| C=CCNC(=O)CN(c1cccc(Br)c1)S(C)(=O)=O | 96 | 106% (inactive) | 96% (inactive) | 94.6% (inactive) | 102% (inactive) | 10.9% (inactive) | 91.3 | 102 | -5.6% (inactive) | 0.16% (inactive) |
| COc1ccc(C2(CN(C(C)=O)C(C)=O)CCCC2)cc1OC | 89.5 | 93% (inactive) | 89.5% (inactive) | 114% (inactive) | 90.4% (inactive) | 1.69% (inactive) | 88.7 | 90.4 | -4.8% (inactive) | -4.92% (inactive) |
| CCOc1ccccc1N(C(=O)Cn1nnnc1-c1ccc(C)o1)C(CC)C(=O)NC(C)(C)C (stereo not given) | 88.5 | 105% (inactive) | 88.5% (inactive) | 120% (inactive) | 88.5% (inactive) | -14.7% (inactive) | 103 | 88.5 | 1.51% (inactive) | 4.6% (inactive) |
| CC(C)Cn1c(CN2CCN(c3ccccc3F)CC2)nc2c1c(=O)[nH]c(=O)n2C | 93 | 93% (inactive) | 93% (inactive) | 72.9% (inactive) | 93% (inactive) | 8.27% (inactive) | 84.8 | 93 | -4.27% (inactive) | -0.66% (inactive) |
| O=S(=O)(c1ccccc1)N(Cc1nc(-c2ccccc2)no1)C1CCCCC1 | 88 | 77% (inactive) | 88% (inactive) | 96.1% (inactive) | 75.5% (inactive) | -4.17% (inactive) | 79.6 | 75.5 | -6.27% (inactive) | -3.33% (inactive) |
| CCCn1c(=N)n(CC(=O)c2cccs2)c2ccccc21 | 92 | 106% (inactive) | 92% (inactive) | 93.2% (inactive) | 91% (inactive) | -1.29% (inactive) | 92.3 | 91 | -7.33% (inactive) | -4.19% (inactive) |
| COc1cc(NS(=O)(=O)N2CCCC2)cc(OC)c1OC | 83.5 | 95.5% (inactive) | 83.5% (inactive) | 94.8% (inactive) | 92.2% (inactive) | 8.42% (inactive) | 83.8 | 92.2 | -7.57% (inactive) | -2.95% (inactive) |
| Cc1ccc(C2N(c3ccc(Cl)c(Cl)c3)C(=O)C3CCCN32)o1 (stereo not given) | 99 | 82.5% (inactive) | 99% (inactive) | 78.7% (inactive) | 96.2% (inactive) | 6.78% (inactive) | 89.4 | 96.2 | -1.45% (inactive) | 0.32% (inactive) |
| COC(=O)c1cc(Br)c(=O)n(CCC2=CCCCC2)c1 | 81.5 | 99.5% (inactive) | 81.5% (inactive) | 92.5% (inactive) | 89.9% (inactive) | 1.54% (inactive) | 88.4 | 89.9 | -0.27% (inactive) | 6.89% (inactive) |
| CCOC(=O)Cn1c(=N)n(CCOc2cccc(C)c2)c2ccccc21 | 121 | 106% (inactive) | 121% (inactive) | 99.6% (inactive) | 85.9% (inactive) | 1% (inactive) | 84.9 | 85.9 | -6.67% (inactive) | -0.79% (inactive) |
| Fc1cc(F)c(F)c(SCCc2ccncc2)c1F | 97 | 81.5% (inactive) | 97% (inactive) | 93.8% (inactive) | 85.3% (inactive) | 5% (inactive) | 80.3 | 85.3 | 0.67% (inactive) | 1.45% (inactive) |
| CCOC(=O)N1CCC2(O)CCCCC2C1c1ccc(F)cc1 (stereo not given) | 102 | 125% (inactive) | 102% (inactive) | 91.3% (inactive) | 96.8% (inactive) | 8.28% (inactive) | 88.5 | 96.8 | -3.33% (inactive) | 30.8% (active) |
